Assay [1] concerns P388. Put plainly: In vivo for antitumor effect on P388 Leukemia of the CDF1 mouse at dose 40 uM/kg administered intraperitoneally. Format: functional, organism-based. The essentials:
(§1)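 P388 leukemia was passaged in female DBA/2 mice. Female CDF1 mice (18–22 g) received 1×10^6 cells ip in PBS on day 0. Groups of six (ten for solvent control) were dosed ip with aqueous solutions on days 1, 5 and 9. Median survival time = X + Y/2, with X and Y the first days reaching N/2 and N/2 + 1 deaths. %T/C = treated/control median survival ×100.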

In assay [2] the target is T1, Estrogen receptor (Mus musculus) (UniProt O08537+P19785). Put plainly: (§2) Administered subcutaneously on three consecutive days at a dose of 10 uM /Kg. It counts as functional. The essentials:
(§3)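 Immature female NMRI mice, 19 days old, in groups of six. Compounds were dissolved in water and given as 0.1 mL sc on days 1, 2 and 3; controls got vehicle and standards got estrone 0.4 μg. Animals were killed 24 h after the last dose. Uteri were fixed in Bouin solution, dried at 100 °C for 18 h and weighed. E = [uterine dry weight (mg)/body weight (g)]100, and estrogenic effect = (E_T − E_V)/(E_S − E_V)100.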

For assay [3], the target named is T1, Estrogen receptor (Mus musculus). Described as §2. Format: functional. The essentials: as §3
The source holds these as a separate data set.

Assay [4] shares this target. Description: Administered subcutaneously on three consecutive days at a dose of 1000 uM /Kg. It counts as functional. An outline of the steps: as §3
The subject of assay [5] is Mus musculus. Put plainly: Ratio of median survival time of tested group to that of control group of animals was reported at a concentration of 40 uM/Kg. Format: functional, organism-based. An outline of the steps:
as §1

For assay [6], the system named is Mus musculus. Description: Ratio of median survival time of tested group to that of control group of animals was reported at a concentration of 20 uM/Kg. It counts as functional, organism-based. An outline of the steps:
as §1

The subject of assay [7] is P388. Description: In vivo for antitumor effect on P388 Leukemia of the CDF1 and median survival time of the animals in days was reported at a concentration of 20 uM/Kg. It counts as functional, organism-based. As to conditions: Mus musculus. An outline of the steps:
as §1

In assay [8] the test system is P388. Put plainly: In vivo for antitumor effect on P388 Leukemia of the CDF1 and median survival time of the animals in days was reported at a concentration of 10 uM/Kg. Format: functional, organism-based. As to conditions: Mus musculus. An outline of the steps:
as §1

Assay [9] concerns Mus musculus. Put plainly: Ratio of median survival time of tested group to that of control group of animals was reported at a concentration of 10 uM/Kg. Format: functional, organism-based. The essentials: as §1
The subject of assay [10] is P388. Description: In vivo for antitumor effect on P388 Leukemia of the CDF1 and median survival time of the animals in days was reported at a concentration of 40 uM/Kg. It counts as functional, organism-based. As to conditions: Mus musculus. The essentials: as §1
For assay [11], the target named is T1, Estrogen receptor (Mus musculus). Description: (§4) Administered subcutaneously on three consecutive days at a dose of 100 uM /Kg. Format: functional. The essentials:
as §3

Assay [12] has as its system P388. Description: In vivo for antitumor effect on P388 Leukemia of the CDF1 mouse at dose 20 uM/kg administered intraperitoneally. It counts as functional, organism-based. An outline of the steps:
as §1

Assay [13] concerns P388. Put plainly: In vivo for antitumor effect on P388 Leukemia of the CDF1 mouse at dose 10 uM/kg administered intraperitoneally. It counts as functional, organism-based. An outline of the steps: as §1
Assay [14] deals with P388. Put plainly: In vivo antitumor effect on P388 Leukemia in CDF1 mice, median survival time in days at 10 uM/kg. It counts as functional, organism-based. To be noted: Mus musculus. An outline of the steps:
as §1

The target in assay [15] is T1, Estrogen receptor (Mus musculus). Put plainly: Administered subcutaneously on three consecutive days at a dose of 1000 uM /Kg. It counts as functional. The essentials: as §3
Assay [16] has the same target. The assay is described as §4. Format: functional. The essentials: as §3
The source holds these as a separate data set.

Assay [17] concerns P388. Put plainly: In vivo for antitumor effect on P388 Leukemia of the CDF1, and median survival time of the animals in days was reported at a concentration of 40 uM/Kg. Format: functional, organism-based. To be noted: Mus musculus. The essentials:
as §1

Assay [18] deals with T1, Estrogen receptor (Mus musculus). Put plainly: Estrogenic effect on subcutaneous 10 uM/kg dose for 3 days. It counts as functional. An outline of the steps: as §3
For assay [19], the system named is P388. Put plainly: In vivo antitumor effect on P388 Leukemia in CDF1 mice, median survival time in days at 20 umol/kg. Format: functional, organism-based. To be noted: Mus musculus. The essentials: as §1
In assay [20] the target is T1, Estrogen receptor (Mus musculus). Put plainly: Estrogenic effect on subcutaneous 1000 umol/kg dose for 3 days. It counts as functional. The essentials: as §3
Assay [21] shares this target. Put plainly: Estrogenic effect on subcutaneous 100 uM/kg dose for 3 days. Format: functional. An outline of the steps:
as §3

Assay [22] has as its system P388. Put plainly: In vivo antitumor effect on P388 Leukemia in CDF1 mice at 5 umol/kg intraperitoneal dose. Format: functional, organism-based. To be noted: Mus musculus. An outline of the steps: as §1
The subject of assay [23] is P388. Description: In vivo antitumor effect on P388 Leukemia in CDF1 mice, median survival time in days at 5 umol/kg. It counts as functional, organism-based. To be noted: Mus musculus. An outline of the steps:
as §1

In assay [24] the test system is Mus musculus. Description: Ratio of median survival time of tested group to control group at 5 umol/kg. Format: functional, organism-based. The essentials: as §1

Values joined by “and” are separate entries in the source; they are usually repeats but may differ in a detail not shown here. Equal entries are not always repeated.

The term T/C denotes the ratio of treated to control. Regarding “Aqua [threo-1-(-2-fluoro-4-hydroxyhenyl)-2-(2,6-dichloro-4-hydroxyphenyl) ethylenediamine](sulfato) platinum (II)”, the T-C is -3.8 g and -2.4 g in the assay with P388 [1]; -2.2 g and -1.2 g in the assay with P388 [12]. The Estrogenic effect in assay [2] is 9 and 11; in assay [3] it was 1% and 0%; in [4], 20 and 52; in assay [11], 11 and 13. Further, the T/C was 172% and 155% with Mus musculus [5]; 166% and 155% in the assay with Mus musculus [6]; 155% and 133% with Mus musculus [9]. Also, the MST in the assay with P388 [7] is 15 and 14; in the assay on P388 [8], 14 and 12; in the assay on P388 [10], 15.5 and 14.
Regarding “Aqua[erythro-1-(-3-hydroxyhenyl)-2-(2,6-dichloro-4-hydroxyphenyl) ethylenediamine](sulfato) platinum (II)(erythro-4-Ptso4)”, the T-C in the assay on P388 [1] was -4.6 g and -2.6 g; in the assay on P388 [13], -0.9 g and -1.5 g; in the assay on P388 [12], -1.7 g and -1.9 g. The MST in the assay with P388 [14] is 13; in the assay on P388 [17], 8; with P388 [7], 14.5 and 13.5; with P388 [8], 14; with P388 [10], 15.5. Besides, the Estrogenic effect was 0% in assay [15]; 0% in assay [16]; 0% in assay [3]; 19 and 32 in assay [4]. Besides, the T/C in the assay on Mus musculus [6] was 161% and 169%; in the assay with Mus musculus [9], 156% and 163%.
“Aqua[threo-1-(-2-chloro-4-hydroxyhenyl)-2-(2,6-dichloro-4-hydroxyphenyl) ethylenediamine](sulfato) platinum (II)(threo-9-Ptso4)”: the Estrogenic effect was 10% in assay [18]; 117% in [15]; 141% in assay [16]; 9 and 11 in [2]; 39% in assay [3]; 86 and 91 in assay [4]. Also, the Estrogenic effect in assay [20] is 35%; in [21], 14%; in assay [11] it was 21 and 22. For the same substance, the T-C was -2.9 g and -1.9 g with P388 [1]; -1.8 g and -2.4 g in the assay with P388 [13]; -1.8 g and -1.2 g in the assay on P388 [12]. Besides, the MST in the assay on P388 [14] is 14; in the assay on P388 [19] it was 14; in the assay with P388 [17], 14.5; with P388 [7], 13; in the assay with P388 [8], 11.5; in the assay with P388 [10] it was 14. The T/C in the assay on Mus musculus [5] was 161% and 155%; with Mus musculus [6], 155% and 144%.
In turn, CISPLATIN showed a T-C in the assay with P388 [22] of -3.8 g. In the assay with P388 [23], this substance came in with an MST of 19. Besides, in the assay with Mus musculus [24], the T/C is 238%.

The values are drawn from ChEMBL document CHEMBL1124913, “Aqua[1-(2,6-dichloro-4-hydroxyphenyl)-2- phenylethylenediamine](sulfato)platinum-(II) complexes with variable substituents in the 2-phenyl ring. 1. Synthesis and antitumor and estrogenic properties” (J Med Chem, 1990).
